From ChEMBL document CHEMBL1127365, “Self-immolative prodrugs: candidates for antibody-directed enzyme prodrug therapy in conjunction with a nitroreductase enzyme” (J Med Chem, 1994)

Columns and labels:
[1] = system: V79; experiment: (§1) Tested for the effect of enzyme activation on the cytotoxicity at 10 uM when incubated with chinese hamster V79 cells in presence of NADH and nitroreductase enzyme.; assay type: functional; settings: Cricetulus griseus, read-out: Survival
Outline: (§2)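 Chinese hamster V79 cells (2 × 10^5/mL) in PBS were exposed to the test agent with NADH (500 μM) and E. coli B nitroreductase (10 μg/mL) for 2 h at 37 °C. Cells were then harvested and assayed for colony-forming ability, reported as % survival. The supernatant was assayed by HPLC for remaining prodrug, giving % prodrug reduction.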

[2] = system: V79; experiment: as §1; assay type: functional, Cricetulus griseus; outline: as §2
[3] = system: V79; experiment: (§3) Tested for the effect of enzyme activation on the cytotoxicity at 10 uM when incubated with chinese hamster V79 cells in presence of NADH; assay type: functional, Cricetulus griseus
Outline: (§4)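 Chinese hamster V79 cells (2 × 10^5/mL) in PBS were exposed to the test agent plus NADH (500 μM), without enzyme, for 2 h at 37 °C. Cells were then harvested and assayed for colony-forming ability, reported as % survival. The supernatant was assayed by HPLC for remaining prodrug.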

[4] = system: V79; experiment: as §3; assay type: functional; settings: Cricetulus griseus, read-out: Survival; outline: as §4
[5] = system: V79; experiment: (§5) Tested for the effect of enzyme activation on the cytotoxicity at 10 uM when incubated with chinese hamster V79 cells; assay type: functional, Cricetulus griseus
[6] = system: V79; experiment: as §5; assay type: functional; settings: Cricetulus griseus, read-out: Survival
Outline: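 Chinese hamster V79 cells (2 × 10^5/mL) in PBS were exposed to the test agent alone, without NADH or NR, for 2 h at 37 °C. Cells were then harvested and assayed for colony-forming ability, reported as % survival. The supernatant was checked by HPLC for remaining prodrug.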

[7] = system: V79; experiment: (§6) Tested for the effect of enzyme activation on the cytotoxicity at 50 uM when incubated with chinese hamster V79 cells in presence of NADH and nitroreductase enzyme.; assay type: functional; settings: Cricetulus griseus, read-out: Survival; outline: as §2
[8] = system: V79; experiment: (§7) Tested for the effect of enzyme activation on the cytotoxicity at 50 uM when incubated with chinese hamster V79 cells in presence of NADH; assay type: functional; settings: Cricetulus griseus, read-out: Survival; outline: as §4
[9] = system: V79; experiment: (§8) Tested for the effect of enzyme activation on the cytotoxicity at 50 uM when incubated with chinese hamster V79 cells; assay type: functional; settings: Cricetulus griseus, read-out: Survival
[10] = system: V79; experiment: as §7; assay type: functional, Cricetulus griseus; outline: as §4
[11] = system: V79; experiment: as §8; assay type: functional, Cricetulus griseus
[12] = system: V79; experiment: as §6; assay type: functional, Cricetulus griseus; outline: as §2
[13] = system: V79; experiment: (§9) Tested for the effect of enzyme activation on the cytotoxicity at 1 uM when incubated with chinese hamster V79 cells in presence of NADH; assay type: functional; settings: Cricetulus griseus, read-out: Survival; outline: as §4
[14] = system: V79; experiment: (§10) Tested for the effect of enzyme activation on the cytotoxicity at 1 uM when incubated with chinese hamster V79 cells in presence of NADH and nitroreductase enzyme.; assay type: functional, Cricetulus griseus; outline: as §2
[15] = system: V79; experiment: as §9; assay type: functional, Cricetulus griseus
[16] = system: V79; experiment: (§11) Tested for the effect of enzyme activation on the cytotoxicity at 1 uM when incubated with chinese hamster V79 cells; assay type: functional, Cricetulus griseus
[17] = system: V79; experiment: as §10; assay type: functional; settings: Cricetulus griseus, read-out: Survival; outline: as §2
[18] = system: V79; experiment: as §11; assay type: functional; settings: Cricetulus griseus, read-out: Survival
[19] = system: Mus musculus; experiment: In vivo toxicity in mouse at dose 100 mg/kg when administered intraperitoneally on day 3; assay type: organism-based; design: dose 100 mg/kg, route intraperitoneal; settings: ip
Outline: (§12)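 Balb C mice (20-25 g), groups of 3, single ip injection in arachis oil; doses 1, 5, 10 or 100 mg/kg. Untreated and arachis-oil-only groups served as controls. Mice were fed rodent diet and water ad libitum. Body weight was recorded as % of day 0 on days 2, 3, 7 and 9, and deaths were noted.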

[20] = system: Mus musculus; experiment: In vivo toxicity in mouse at dose 1 mg/kg when administered intraperitoneally on day 7; assay type: organism-based; design: dose 1 mg/kg, route intraperitoneal; settings: ip; outline: as §12
[21] = system: Mus musculus; experiment: In vivo toxicity in mouse at dose 1 mg/kg when administered intraperitoneally on day 2; assay type: organism-based; design: dose 1 mg/kg, route intraperitoneal; settings: ip; outline: as §12
[22] = system: Mus musculus; experiment: In vivo toxicity in mouse at dose 100 mg/kg when administered intraperitoneally on day 9; assay type: organism-based; design: dose 100 mg/kg, route intraperitoneal; settings: ip; outline: as §12
[23] = system: Mus musculus; experiment: In vivo toxicity in mouse at dose 10 mg/kg when administered intraperitoneally on day 7; assay type: organism-based; design: dose 10 mg/kg, route intraperitoneal; settings: ip; outline: as §12
[24] = system: Mus musculus; experiment: In vivo toxicity in mouse at dose 100 mg/kg when administered intraperitoneally on day 2; assay type: organism-based; design: dose 100 mg/kg, route intraperitoneal; settings: ip; outline: as §12
[25] = system: Mus musculus; experiment: In vivo toxicity in mouse at dose 10 mg/kg when administered intraperitoneally on day 3; assay type: organism-based; design: dose 10 mg/kg, route intraperitoneal; settings: ip; outline: as §12
[26] = system: Mus musculus; experiment: In vivo toxicity in mouse at dose 10 mg/kg when administered intraperitoneally on day 2; assay type: organism-based; design: dose 10 mg/kg, route intraperitoneal; settings: ip; outline: as §12
[27] = system: Mus musculus; experiment: In vivo toxicity in mouse at dose 100 mg/kg when administered intraperitoneally on day 7; assay type: organism-based; design: dose 100 mg/kg, route intraperitoneal; settings: ip; outline: as §12
[28] = system: Mus musculus; experiment: In vivo toxicity in mouse at dose 10 mg/kg when administered intraperitoneally on day 9; assay type: organism-based; design: dose 10 mg/kg, route intraperitoneal; settings: ip; outline: as §12
[29] = system: Mus musculus; experiment: In vivo toxicity in mouse at dose 1 mg/kg when administered intraperitoneally on day 9; assay type: organism-based; design: dose 1 mg/kg, route intraperitoneal; settings: ip; outline: as §12
[30] = system: Mus musculus; experiment: In vivo toxicity in mouse at dose 1 mg/kg when administered intraperitoneally on day 3; assay type: organism-based; design: dose 1 mg/kg, route intraperitoneal; settings: ip; outline: as §12
[31] = system: Mus musculus; experiment: Tested in vivo toxicity in mouse at dose 1 mg/kg when administered intraperitoneally on day 9; assay type: organism-based; design: dose 1 mg/kg, route intraperitoneal; settings: ip
Outline: (§13)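 Balb C mice (20-25 g), groups of 3, fed rodent diet and water ad libitum. Single ip injection in arachis oil at 1, 5, 10 or 100 mg/kg. Untreated and arachis-oil-only groups served as controls. Body weight recorded as % of day 0 on days 2, 3, 7 and 9.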

[32] = system: Mus musculus; experiment: Tested in vivo toxicity in mouse at dose 1 mg/kg when administered intraperitoneally on day 3; assay type: organism-based; design: dose 1 mg/kg, route intraperitoneal; settings: ip; outline: as §13
[33] = system: Mus musculus; experiment: Tested in vivo toxicity in mouse at dose 1 mg/kg when administered intraperitoneally on day 2; assay type: organism-based; design: dose 1 mg/kg, route intraperitoneal; settings: ip; outline: as §13
[34] = system: Mus musculus; experiment: Tested in vivo toxicity in mouse at dose 1 mg/kg when administered intraperitoneally on day 7; assay type: organism-based; design: dose 1 mg/kg, route intraperitoneal; settings: ip; outline: as §13
[35] = system: V79; experiment: as §9; assay type: functional, Cricetulus griseus; outline: as §4; remark: listed apart in the source

Structure (SMILES): O=C(OCc1ccc([N+](=O)[O-])cc1)Oc1ccc(N(CCCl)CCCl)cc1
- viability at 10 µM [1]: 43.3%
- Prodrug reduction [2]: 86%
- Prodrug reduction [3]: 0%
- viability at 10 µM [4]: 45.8%
- Prodrug reduction [5]: 0%
- viability at 10 µM [6]: 56.4%

Structure (SMILES): O=C(Nc1ccc(N(CCCl)CCCl)cc1)OCc1ccc([N+](=O)[O-])cc1
- viability at 50 µM [7]: < 0.001%
- viability at 50 µM [8]: 34.1%
- viability at 50 µM [9]: 27.1%
- Prodrug reduction [10]: 0%
- Prodrug reduction [11]: 0%
- Prodrug reduction [12]: 30%

Structure (SMILES): COC12C(COC(N)=O)C3=C(C(O)=C(C)C(=N)C3=O)N1CC1C2N1C(=O)OCc1ccc([N+](=O)[O-])cc1 (stereo unspecified)
- viability at 1 µM [13]: 70.8%
- Prodrug reduction [14]: 91%
- Prodrug reduction [15]: 0%
- Prodrug reduction [16]: 0%
- viability at 1 µM [17]: 25.4%
- viability at 1 µM [18]: 76.7%

Structure (SMILES): Cc1c2oc3c(C)ccc(C(=O)N[C@@H]4C(=O)N[C@H](C(C)C)C(=O)N5CCC[C@H]5C(=O)N(C)CC(=O)N(C)[C@@H](C(C)C)C(=O)O[C@@H]4C)c3nc-2c(C(=O)N[C@@H]2C(=O)N[C@H](C(C)C)C(=O)N3CCC[C@H]3C(=O)N(C)CC(=O)N(C)[C@@H](C(C)C)C(=O)O[C@@H]2C)c(NC(=O)OCc2ccc([N+](=O)[O-])cc2)c1=O [listing 1 of 2 here]
- Weight [19]: 95.6%
- Weight [20]: 101%
- Weight [21]: 102%
- Weight [22]: 96%
- Weight [23]: 108%
- Weight [24]: 96.4%
- Weight [25]: 105%
- Weight [26]: 109%
- Weight [27]: 95%
- Weight [28]: 110%
- Weight [29]: 103%
- Weight [30]: 101%

Structure (SMILES): Cc1c2oc3c(C)ccc(C(=O)N[C@@H]4C(=O)N[C@H](C(C)C)C(=O)N5CCC[C@H]5C(=O)N(C)CC(=O)N(C)[C@@H](C(C)C)C(=O)O[C@@H]4C)c3nc-2c(C(=O)N[C@@H]2C(=O)N[C@H](C(C)C)C(=O)N3CCC[C@H]3C(=O)N(C)CC(=O)N(C)[C@@H](C(C)C)C(=O)O[C@@H]2C)c(N)c1=O (stereo in doubt) [DACTINOMYCIN]
- Weight [31]: 103%
- Weight [32]: 95%
- Weight [33]: 98.6%
- Weight [34]: 101.6%

Structure (SMILES): Cc1c2oc3c(C)ccc(C(=O)N[C@@H]4C(=O)N[C@H](C(C)C)C(=O)N5CCC[C@H]5C(=O)N(C)CC(=O)N(C)[C@@H](C(C)C)C(=O)O[C@@H]4C)c3nc-2c(C(=O)N[C@@H]2C(=O)N[C@H](C(C)C)C(=O)N3CCC[C@H]3C(=O)N(C)CC(=O)N(C)[C@@H](C(C)C)C(=O)O[C@@H]2C)c(NC(=O)OCc2ccc([N+](=O)[O-])cc2)c1=O [listing 2 of 2 here]
- viability at 1 µM [13]: 102%
- Prodrug reduction [14]: 90.5%
- viability at 10 µM [1]: < 0.001%
- Prodrug reduction [2]: 93%
- Prodrug reduction [3]: 0%
- Prodrug reduction [16]: 0%
- Prodrug reduction [35]: 0%
- viability at 10 µM [4]: 44.6%
- viability at 1 µM [17]: 27.4%
- viability at 1 µM [18]: 98.3%
- Prodrug reduction [5]: 0%
- viability at 10 µM [6]: 39.3%
